# Source: PubChem
# TNF necrop inh: inhibitors of TNF-alpha induced necroptosis in Jurkat FADD-/- cells | Jurkat FADD-/- TNF necroptosis rescue, ATP luminescence, 24 h; 0 = TNF only, 100 = no-TNF cells | activation (protection from cell death), % at 10 µM | 0.068% of 220,000 active | AID 463075;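 active means activation, meaning protection from cell death, of at least 50% relative to plate controls; inactive means activation below 50%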;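 further: necroptosis triggered by 40 ng/mL TNF-alpha added together with compound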
# M18AAP inhibitor: PfM18AAP enzyme inhibition; recombinant PfM18AAP, H-Glu-NHMec fluorogenic cleavage; 1.2% of 290,000 active; inhibition, % at 7.35 µM;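 active means inhibition above the campaign mean inhibition over all tested compounds plus 3 SD, cut at about 28% in these data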
# p97 ATPase inh: human p97 ATPase inhibition. P55072. recombinant p97 ATPase, Kinase-Glo ATP luminescence, 3 h. inhibition, % at 8 µM. 0.42% of 220,000 active; in the data active means inhibition above about 15%
# L929 necroptosis: L929 zVAD cell death inhibition; AID 1377; 0.38% of 220,000 active; L929 zVAD necroptosis rescue, ATP luminescence, 24 h; with zVAD 60 µM; viability rescue, % at 10 µM;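 active means activation, scaled between plate controls, above about 75%, limit read from the data; inactive means activation under that limit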
# RBBP9 inhibitor: blocks human serine hydrolase RBBP9. O75884. recombinant RBBP9, FP-Rh probe fluorescence polarization. inhibition, % at 7.94 µM. 0.2% of 220,000 active;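 active means inhibition above the campaign mean of all tested compounds plus 3 SD, cut at about 14% in these data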
# Target sequence (O75884 whole entry, looked up): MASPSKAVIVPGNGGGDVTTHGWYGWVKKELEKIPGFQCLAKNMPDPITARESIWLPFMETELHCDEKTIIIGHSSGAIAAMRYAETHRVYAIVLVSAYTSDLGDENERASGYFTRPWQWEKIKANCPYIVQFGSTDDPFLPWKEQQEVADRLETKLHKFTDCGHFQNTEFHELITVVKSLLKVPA
#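 Test system – recombinant human RBBP9 · Input – RBBP9 2.5 µM in dispensing solution, pre-mixing · Medium – Tris buffer pH 8.0, NaCl, Pluronic · Schedule – preincubation 30 min plus labeling 45 min at 25 °C · Measured by – fluorescence polarization · Measure – % inhibition · Controls – DMSO and no-protein wells · Replicates – one well per compound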
# Wee1 degr inh: inhibitors of human Wee1 degradation; HeLa Luc-Wee1K328M stability, luciferase luminescence; 100% = proteasome inhibitor MG132 effect; reporter increase, % at 5 µM; 1.2% of 220,000 active; AID 1321;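 active means activation above the mean of all tested compounds plus 3 SD, set per screening run, cut at about 8.8% in these data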;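 further: cells exposed to compound for 20 h before luminescence read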
# A number is an active result; n = inactive; x = no result given; ! = not active in a repeat. This is a sample that favours compounds with a hit; in the whole collection about 2.7% have one here.
SMILES,TNF necrop inh,M18AAP inhibitor,p97 ATPase inh,L929 necroptosis,RBBP9 inhibitor,Wee1 degr inh
COc1ccc(/C=C/CN2CCCC(C(=O)c3ccc(OC)c(F)c3)C2)cc1 (centres undefined),n,n,n,n,n,9.1
CCNCc1cc(Cl)cc(OC)c1OC(C)C,n,n,n,n,n,9.2
O=C(NCC1CCCCC1)c1cc2ccccc2cc1O,x,n,x,x,x,x
Cc1cccc(C)c1OCC(=O)Nc1ncn[nH]1,n,29,n,n,n,n
COc1cc(C(=S)N2CCOCC2)cc(OC)c1OC(=O)c1ccc(F)cc1,x,29,x,x,x,x
O=C(NCCCN1CCOCC1)C(=O)NCc1ccc(Cl)cc1,n,n,n,n,n,n
Cc1cccnc1NC(=O)Nc1cccc(Cl)c1,x,n,x,x,x,x
COc1ccc(NC2CCCN(C(=O)c3ccc4nc(C)c(C)nc4c3)C2)cc1OC (centres undefined),x,n,x,x,x,x
COc1ccc(-n2c(SCC(=O)N/N=C(\C)c3cccnc3)nc3ccccc3c2=O)cc1,n,n,n,n,n,n
CCOc1ccc(C(=O)Nn2cnnc2)cc1OCC,n,29,n,n,n,n
O=C(NNC(=O)c1cc2ccccc2cc1O)NC1CCCCC1,x,29,x,x,x,x
CCc1nnc(N/N=C/c2ccccc2F)n1N,n,62,n,n,n,n
N#CC1=C(SCC(=O)Nc2nccs2)NC(=O)CC1c1ccccc1 (centres undefined),75,n,n,82,n,n
O=C(CSC(=S)N1CCOCC1)N1N=CCC1c1ccccc1 (centres undefined),50,n,n,n,n,n
O=C(O)CN1C(=O)NC2(CCOc3ccccc32)C1=O (centres undefined),n,n,n,n,n,9.8
C=C1CC2C=C(NC(C)=O)CC(C1)C2 (centres undefined),n,n,n,n,n,9.6
O=C(Nc1cccc(S(=O)(=O)NCc2ccco2)c1)c1cc(-c2ccc(F)cc2)nc2ccccc12,n,n,n,n,n,9.2
O=S(=O)(c1ccccc1)N1CCN(c2nnc(-c3ccccc3)c3ccccc23)CC1,n,n,n,n,n,9.5
COc1ccccc1NC(=O)c1coc(=O)c(Br)c1,n,n,n,n,n,n
CN1c2ccccc2C(C)(C)C12C=Cc1cc(O)ccc1O2 (centres undefined),n,30,n,n,n,n
O=C(O)CSc1cc(NS(=O)(=O)c2ccc(Br)cc2)c2ccccc2c1O,x,n,x,x,x,x
CCOC(=O)c1ccc(-c2cc(C)no2)[nH]1,n,n,n,n,n,n
O=C(O)C1CCc2sc3[nH]c(=S)n(-c4ccccc4)c(=O)c3c21 (centres undefined),n,31,n,n,n,n
Cc1nnsc1C(=O)NNc1ccc(C(C)(C)C)cc1,n,29,n,n,n,n
CCNc1nc(SCC(N)=O)nc2sc3c(c12)CCN(C)C3,x,29,x,x,x,x
SMILES,TNF necrop inh,M18AAP inhibitor,p97 ATPase inh,L929 necroptosis,RBBP9 inhibitor,Wee1 degr inh
O=C(Oc1cc(Cl)cc(Cl)c1)c1cnc2n(c1=O)CCS2,n,n,n,n,n,n
O=C(Nc1cccc(-c2nc3ccccc3[nH]2)c1)c1ccccn1,x,31,x,x,x,x
CCn1c(COc2cc(C)ccc2C(C)C)nnc1SCC(=O)Nc1nccs1,n,n,n,n,n,11
COc1ccc(-c2cn(-c3ccccc3)c3[n+]2CCS3)cc1,n,n,n,n,n,11!
COc1cccc(C(=O)CSc2nnc(CNS(=O)(=O)c3ccc(C)cc3)n2C)c1,n,n,n,n,n,9.7
CC(C)C(=O)N1CCN(C2=NS(=O)(=O)c3ccccc32)CC1,n,n,n,n,n,n
CCCc1ccc2oc(C(=O)N(C)Cc3nccs3)c(C)c2c1,x,n,x,x,x,x
O=C(NCCCN1CCOCC1)C(=O)N/N=C/c1ccccc1Cl,n,n,n,n,n,n
Cc1ccc(O)c(C(=O)/C=C/c2ccc3c(c2)OCCCO3)c1,n,n,n,n,n,9.2
CC1=NN(c2ccc(Cl)cc2)C(=O)C1,n,n,n,n,n,n
O=C1CCC(=O)N1c1cccc(OS(=O)(=O)c2ccccc2)c1,n,36,n,n,n,n
Cc1c(C)n(CCc2ccccc2)c2ncnc(NCCCO)c12,x,n,x,x,x,x
CCOC(=O)N1CCc2c(sc(NC(=O)CN3CCOCC3)c2C#N)C1,n,n,n,n,n,n
COc1ccc(/C=C2\CC/C(=C\c3ccc(OC)c(OC)c3)C2=O)cc1OC,n,n,n,n,n,n
COC(=O)c1cn(C(=O)c2cc(Cl)ccc2Cl)c2ccccc12,x,n,x,x,x,x
O=C(O)C1Nc2c(O)cc(Cl)c([N+](=O)[O-])c2C2C=CCC12 (centres undefined),n,n,54,n,n,n
COc1ccccc1CCNC(=O)NC1CCCCC1,n,n,n,n,n,9.7
CC1=CC(C)(C)N(C(=O)CN2C(=O)CCC2=O)c2ccc(C)cc21,n,n,n,n,n,n
O=C(COc1ccc(S(=O)(=O)N2CCOCC2)cc1)Nc1ccccc1Cl,x,n,x,x,x,x
O=S(=O)(NC1CCSc2ccccc21)c1ccc(Cl)nc1 (centres undefined),x,n,x,x,x,x
Cc1cccc(NC(=O)N2CCCC(CNC(=O)c3ccccc3Cl)C2)c1C (centres undefined),x,n,x,x,x,x
CC(C)(C)OC(=O)COc1ccc(/C=N/NC(=O)CN2CCCCC2)cc1,x,n,x,x,x,x
CCOC(=O)Cc1csc(NC(=O)c2cccc(OC)c2)n1,n,n,n,n,n,n
CC(C)N1CCC(N2CCN(CC#Cc3ccccc3)CC2CCO)CC1 (centres undefined),n,n,n,n,n,16
Cc1ccccc1N=Cc1cccc(O)c1O,n,30,n,x,n,n
SMILES,TNF necrop inh,M18AAP inhibitor,p97 ATPase inh,L929 necroptosis,RBBP9 inhibitor,Wee1 degr inh
O=C(COc1ccc(Cl)cc1)N1CCCC1,n,n,n,n,n,n
Nc1nc(-c2ccco2)nn1S(=O)(=O)c1ccc(Cl)cc1,n,n,n,n,n,n
S=C(NC1CCCCC1)NC1CC2C=CC1C2 (centres undefined),n,n,n,n,n,9.2
N#Cc1cc2c(N)c(C(=O)Nc3ccccc3)sc2nc1N,n,n,n,n,n,n
O=C(NCSc1ccnc(SCNC(=O)c2ccccc2)n1)c1ccccc1,n,38,n,n,n,n
O=C(NC1CCCCC1)c1cccnc1Sc1ccccc1,x,n,x,x,x,x
CN(C)c1ccc(N=Nc2cccc3ccoc23)cc1,n,n,n,n,n,9.0
S=C(Nc1cccc(Cl)c1)Nc1cccc2cnccc12,n,n,26.7,n,n,n
Cc1ccc2oc(=O)c3cc(C(=O)NCCN4CCN(C)CC4)sc3c2c1,n,n,n,n,n,10
